Compound activity as filed in PubChem.
Compounds with a hit are over-represented: about 3% of the library has one in this group of screens.
rRNA inh HTS: reduced GFP signal of wild-type E. coli, primary screen, bacterial rRNA inhibitor project, GFP/RFP fluorescence, OD600, single point | E. coli WT GFP vs humanized-ribosome RFP mutants, 24 h; stronger effect = lower value; DMSO median 0, no signal -100 | GFP signal change (wild-type ribosome), % (test concentration not listed) | actives 1.6% (n = 350,000);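 active means significant combined selectivity score with lowered wild-type GFP, culture density cut under 30%, mutant RFP and density less affected; inactive means any of these conditions unmet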
S100A4 MyoIIA: inhibitors of S100A4-myosin IIA peptide binding, primary screen, biochemical, fluorescence polarization, TAMRA-MyoIIA peptide | Protein S100-A4 (Homo sapiens), P26447 | inhibition, % at 10.7 µM | actives 0.14% (n = 360,000);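 active means mean inhibition of at least 70% across replicates, with every replicate also reaching that level; inconclusive means mean inhibition reaches 70% but some replicates fall short; inactive means mean inhibition below 70%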
Target sequence (P26447 whole entry, looked up): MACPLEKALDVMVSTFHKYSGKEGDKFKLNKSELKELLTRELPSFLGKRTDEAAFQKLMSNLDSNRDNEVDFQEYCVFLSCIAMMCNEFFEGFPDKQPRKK
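Test system: S100A4 monomer protein; Medium: HEPES pH 7.2 with CaCl2, KCl, NaCl, DTT, Triton; Probe or stimulus: TAMRA-labelled myosin IIA heavy-chain peptide probe, 5 nM; Doses: one dose per compound; Times: polarization read 5 min after assay mix addition, stable 5–60 min; Benchmarks: neutral control DMSO, positive control TFP.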
SIRT5 inh: SIRT5 desuccinylase inhibitors, primary screen, biochemical, fluorescence imaging, single point, set 5 | NAD-dependent protein deacylase sirtuin-5, mitochondrial (Homo sapiens), Q9NXA8 | Purified SirT5, succinyl-peptide AMC, trypsin-coupled fluorescence | inhibition, % at 15 µM | actives 1.1% (n = 330,000); in the data active means inhibition above about 15%; inconclusive means no clear call, values can overlap the other calls
Target sequence (Q9NXA8 whole entry, looked up): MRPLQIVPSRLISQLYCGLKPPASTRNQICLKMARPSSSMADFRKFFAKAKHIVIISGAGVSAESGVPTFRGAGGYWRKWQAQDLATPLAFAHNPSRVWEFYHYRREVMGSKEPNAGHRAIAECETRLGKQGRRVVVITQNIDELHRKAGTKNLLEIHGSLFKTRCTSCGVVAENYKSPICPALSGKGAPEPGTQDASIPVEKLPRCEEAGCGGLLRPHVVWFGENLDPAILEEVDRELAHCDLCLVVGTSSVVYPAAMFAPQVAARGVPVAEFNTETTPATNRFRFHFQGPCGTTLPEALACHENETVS
C2C12 statin: suppressors of statin myotoxicity in C2C12 myotubes, primary screen, cell-based, single point, plate reader | actives 0.78% (n = 330,000) | rescue of ATP level, % at 7.49 µM | AID 602340, 2012 | C2C12 myotubes + simvastatin, ATP luminescence, 48 h; scaled: DMSO 0, geranylgeraniol control 100;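 active means mean ATP rescue above about 67%, or every replicate alone reaching that limit, limit read from the data, passing the limit was not always enough; inconclusive means no clear call, values can overlap the other calls; inactive means mean under the limit and some replicate under it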;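 further: myotubes were challenged with 10 µM simvastatin during compound exposure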
Cneo AK release: Cryptococcus neoformans cell lysis inducers, primary screen, AK release luminescence, single concentration | C. neoformans lysis, adenylate kinase release luminescence, 4 h; normalised: neutral wells 0, clomiphene wells 100 | lysis activity, % at 15 µM | actives 0.2% (n = 360,000) | AID 651654, 2012;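 active means mean lysis activity across replicates of at least 80%, whatever share of replicates individually reach that level; inactive means mean lysis activity below 80%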
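read-out = cell lysis signal | test system = log-phase Cryptococcus neoformans yeast cells | input = cells at 5 × 10^6 per mL | medium = fresh YPD growth medium | signal = luminescent adenylate kinase detection reagent | timing = 4 h at 37 °C static, read 1 h later | dosing = single dose | controls = Clomiphene as positive lysis control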
PGC1a acetyl inh: inhibitors of PGC1a acetylation signal, primary screen, cell-based, U2OS, AlphaScreen, inhibitor mode. AlphaScreen anti-acetyl-lysine; with virally co-expressed GCN5 acetyltransferase. inhibition, % at 15.6 µM. actives 0.17% (n = 350,000). AID 651687, 2012;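 active means every replicate shows inhibition of at least 40%; inconclusive means mean inhibition at least 40% but some replicate below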
AID977621: growth inhibition of wild-type GFP E. coli, dose response, H69 mutant RFP, cherry-pick. E. coli wild-type GFP strain growth, fluorescence, 24 h. activity change, negative = inhibition at 50 µM. shares compounds with rRNA inh HTS. AID 977621, 2014. 1,900 tested, under 10 active;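 active means Wild-type ribosome reporter drop at least double the humanized mutant ribosome reporter drop, growth loss under a set limit; inconclusive means no clear call, values can overlap the other calls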;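 further: wild-type GFP and H69 mutant RFP strains grown together 50/50 in each well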
AID977628: E. coli growth inhibition, wild-type GFP versus h24 humanized RFP strain, dose response, h24 mutant RFP vs wild-type GFP, cherry-pick; activity change, negative = inhibition at 50 µM; E. coli WT GFP strain growth, fluorescence, 24 h; AID 977628, 2014; shares compounds with rRNA inh HTS; 1,900 tested, under 10 active;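 active means compound lowering the normal-ribosome reporter at least twice as much as the humanized-ribosome reporter, growth loss under a set limit; inconclusive means no clear call, values can overlap the other calls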;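 further: wild-type GFP and h24 humanized RFP strains co-cultured 1 to 1 per well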
Of the large screens only hits and unclear results are named; the others gave an inactive call (follow-up assays come after a bar, where shown); ! = a repeat was not active.

CC(=O)NC[C@@H]1[C@@H](c2ccc(-c3cccnc3)cc2)[C@H](CO)N1C(=O)C1CC1	none
O=S(=O)(NCCc1ccccc1)c1cccs1	none
COc1ccc(Nc2nc(NCCO)nc(N3CCCC3)n2)cc1	rRNA inh HTS -16 (no result: SIRT5 inh, PGC1a acetyl inh) | AID977621 inactive | AID977628 inconclusive
O=C(C[C@H]1C=C[C@@H](NC(=O)Nc2ccc3c(c2)OCO3)[C@@H](CO)O1)NCc1ccccc1	none (no result: S100A4 MyoIIA, SIRT5 inh, C2C12 statin, Cneo AK release, PGC1a acetyl inh)
CCC(=O)N[C@@H]1CC[C@H](CCNC(=O)Nc2ccc(C(F)(F)F)cc2)O[C@@H]1CO	none
CCN(C(=O)CSc1cc(C)c2ccc(OC)cc2n1)C1CCS(=O)(=O)C1 (stereo not drawn)	rRNA inh HTS -22.7 (no result: C2C12 statin) | AID977621 inactive | AID977628 inactive
CN1C(=O)c2cc(NC(=O)c3cccs3)ccc2OC[C@@H]2O[C@@H](CC(=O)N3CCOCC3)CC[C@@H]21	none
CCC(=O)N[C@@H]1C=C[C@H](CC(=O)NCc2ccccc2OC)O[C@@H]1CO	none
CC(=O)N1[C@@H]2Cn3c(ccc(-c4ccccc4)c3=O)[C@H]1[C@@H](C(=O)Nc1ccccc1)[C@@H]2CO	none (no result: PGC1a acetyl inh)
COCC(C)NC(=O)c1nn(Cc2ccccc2)c(=O)c2ccccc12 (stereo not drawn)	rRNA inh HTS -13 (no result: PGC1a acetyl inh) | AID977621 inactive | AID977628 inactive
O=C(/C=C/c1cccs1)Nc1cccc(NC(=O)/C=C/c2cccs2)n1	none
O=C(Nc1ccc2c(c1)[C@@H]1C[C@H](CC(=O)N3CCOCC3)O[C@@H](CO)[C@@H]1O2)NC1CCCCC1	none
C[C@@H]1CCCCO[C@@H](CN(C)C)[C@H](C)CN([C@H](C)CO)C(=O)c2cc(NC(=O)CCC(F)(F)F)ccc2O1	none
CCCCN(C)C(=O)c1nc2ccccn2c1CN1CCN(C/C=C/c2ccccc2)CC1	none (no result: C2C12 statin, Cneo AK release, PGC1a acetyl inh)
Cc1ccc(NC(=O)CCNC(=O)c2ccccc2Cl)cc1S(=O)(=O)N(C)C	none (no result: rRNA inh HTS, S100A4 MyoIIA, SIRT5 inh)
COc1cccc(SCC(=O)N2CCN(c3ccccc3)CC2)c1	rRNA inh HTS -22.9 | AID977621 inactive | AID977628 inconclusive
O=S(=O)(c1ccc(Cl)cc1)N1CCN=C1SCc1cccc(Cl)c1	rRNA inh HTS -22.6 (no result: C2C12 statin, Cneo AK release, PGC1a acetyl inh) | AID977621 inactive
O=C(C[C@H]1C=C[C@H](NC(=O)CN2CCOCC2)[C@H](CO)O1)NC1CCCCC1	none
C[C@H](CO)N1C[C@H](C)[C@H](CN(C)C(=O)Nc2ccc(F)cc2)Oc2c(NC(=O)Nc3ccccc3)cccc2C1=O	rRNA inh HTS -23 | AID977621 inactive | AID977628 inconclusive
COC(=O)[C@@H](Cc1c[nH]c2ccccc12)NCc1cccc(B(O)O)c1	rRNA inh HTS -20.2 (no result: SIRT5 inh) | AID977621 inconclusive
COc1ccccc1CC(=O)NCCCc1ccccc1	rRNA inh HTS -23.0 | AID977621 inactive | AID977628 inconclusive
Fc1ccccc1C1CCN(Cc2nc(COc3ccccc3)no2)C1 (stereo not drawn)	rRNA inh HTS -16.1 | AID977621 inactive | AID977628 inactive
COc1ccc(CCCc2nc3ccccc3[nH]2)cc1	rRNA inh HTS -22 (no result: Cneo AK release) | AID977621 inactive | AID977628 inconclusive
NC(=O)CCn1c(C(=O)c2cc(Cl)c(N)c(Cl)c2)c2ccccc2[n+]1[O-]	none
CS(=O)(=O)c1ccc(Cl)c(NC(=O)CSc2nncn2-c2ccccc2)c1	rRNA inh HTS -22.1 | AID977621 inactive | AID977628 inactive
Cc1[nH]nc2c1C(c1ccc(F)cc1)N(Cc1ccccc1)C2=O (stereo not drawn)	rRNA inh HTS -21.0 (no result: C2C12 statin, Cneo AK release, PGC1a acetyl inh) | AID977628 inconclusive
CCOC(=O)c1ccc(S(=O)(=O)NC2CC2)cc1	none
O=C(CNc1ccc(Cl)cc1)c1ccc(Br)cc1	none (no result: rRNA inh HTS, PGC1a acetyl inh)
CN(C)C(=O)[C@@H]1[C@@H](CO)[C@@H]2Cn3c(ccc(-c4ccc(F)cc4)c3=O)[C@H]1N2CCc1ccccc1	none
COc1ccc(C(=O)NCCC2=CCCCC2)cc1[N+](=O)[O-]	rRNA inh HTS -22 (no result: C2C12 statin, PGC1a acetyl inh) | AID977621 inactive | AID977628 inactive
CCCN1C[C@H](C)[C@H](OC)CN(C)C(=O)c2cc(NC(=O)c3cnccn3)ccc2OC[C@@H]1C	none
C[C@@H]1CN([C@@H](C)CO)C(=O)c2cccc(NC(=O)c3nc4ccccc4s3)c2O[C@@H]1CN(C)CC1CC1	rRNA inh HTS -28! | AID977621 inactive | AID977628 inactive
NNC(=O)CCc1c[nH]c2ccccc12	none (no result: rRNA inh HTS, S100A4 MyoIIA, SIRT5 inh)
Cc1noc(C)c1COc1cccc(C(=O)N2CCc3ccccc32)c1	rRNA inh HTS -41 | AID977621 inactive | AID977628 inactive
Cc1occc1-c1nnc(SCC(=O)Nc2nc(-c3ccccc3)cs2)o1	rRNA inh HTS -24 | AID977621 inconclusive | AID977628 inactive
COc1cc(-c2ccc(N3C(c4ccsc4)=Cc4ccc(F)cc4C3c3c[nH]c4ccc(C#N)cc34)cc2)cc(OC)c1OC (stereo not drawn)	rRNA inh HTS -25 (no result: C2C12 statin, Cneo AK release, PGC1a acetyl inh) | AID977621 inactive | AID977628 inactive
COc1ccc(CC(=O)Nc2cc(S(=O)(=O)Nc3ccc(OC)cc3)ccc2OC)cc1	rRNA inh HTS -18.4 | AID977621 inactive | AID977628 inactive
CCc1ccc(OCC(=O)NCc2ccco2)c(Br)c1	rRNA inh HTS -21 | AID977621 inactive
COc1ccc(S(=O)(=O)Nc2ccc3c(c2)CC(=O)N([C@@H](C)CO)C[C@@H](C)[C@H](CN(C)Cc2ccc(Cl)c(Cl)c2)O3)cc1	C2C12 statin inconclusive
C[C@H]1CN([C@@H](C)CO)C(=O)c2cc(-c3cccc(F)c3)cnc2O[C@H]1CN(C)C	none
COCC#Cc1cnc2c(c1)C(=O)N([C@H](C)CO)C[C@H](C)[C@@H](CN(C)C(=O)C1CCC1)O2	none
COc1cc(NC(=O)c2ccc(Cl)cc2)c(OC)cc1NC(=O)CN1CCCCC1	rRNA inh HTS -26 (no result: C2C12 statin, Cneo AK release) | AID977621 inactive | AID977628 inactive
